Results from ChEMBL document CHEMBL1938381, “Design, synthesis, and structure-activity relationship studies of conformationally restricted mutilin 14-carbamates” (2012).
Values after ≈ are worked out from the molar mass of the structure shown.

Legend:
Assay type in all cases: functional
Staphylococcus aureus [1] = experiment: Antibacterial activity against methicillin-susceptible Staphylococcus aureus by agar microdilution method
In short: (§1)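 MIC by agar microdilution following NCCLS standard M7-A6 (2003), tested against clinical isolates: MRSA n = 6, MRSE n = 5, MSSA n = 5, MSSE n = 5; values given as a single MIC or a range across isolates.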

Staphylococcus aureus [2] = experiment: Antibacterial activity against methicillin-resistant Staphylococcus aureus by agar microdilution method; in short: as §1
[3] = system: Staphylococcus epidermidis; experiment: Antibacterial activity against methicillin-resistant Staphylococcus epidermidis by agar microdilution method; in short: as §1
[4] = system: Staphylococcus epidermidis; experiment: Antibacterial activity against methicillin-susceptible Staphylococcus epidermidis by agar microdilution method; in short: as §1
Streptococcus pneumoniae = experiment: Antibacterial activity against Streptococcus pneumoniae by agar microdilution method
In short: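 MIC read by agar microdilution following NCCLS standard M7-A6 (2003), against a panel of 3 Streptococcus pneumoniae clinical isolates. Values in µg/mL, given as a range where the isolates differed.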

Row | Compound | MIC (Staphylococcus aureus [1]) | MIC (Staphylococcus aureus [2]) | MIC [3] | MIC [4] | MIC (Streptococcus pneumoniae)
1 | C=C[C@]1(C)C[C@@H](OC(=O)N2Cc3c(NC(=O)[C@@H](N)C(C)C)cccc3C2=O)[C@]2(C)[C@H](C)CC[C@]3(CCC(=O)[C@H]32)[C@@H](C)[C@@H]1O.Cl | 0.5 µg/mL | 0.5 µg/mL | 0.5 µg/mL | 0.5 µg/mL | 0.5 µg/mL
2 | C=C[C@]1(C)C[C@@H](OC(=O)N2Cc3ccc(NC(=O)[C@H](C)N)cc3C2=O)[C@]2(C)[C@H](C)CC[C@]3(CCC(=O)[C@H]32)[C@@H](C)[C@@H]1O.Cl | 0.5 µg/mL | 0.5 µg/mL | 0.5 µg/mL | 0.5 µg/mL | 0.5 µg/mL
3 | C=C[C@]1(C)C[C@@H](OC(=O)N2Cc3ccc(NC(=O)[C@@H](N)C(C)C)cc3C2=O)[C@]2(C)[C@H](C)CC[C@]3(CCC(=O)[C@H]32)[C@@H](C)[C@@H]1O.Cl | 1 µg/mL | 1 µg/mL | 1 µg/mL | 1 µg/mL | 2 µg/mL
4 | C=C[C@]1(C)C[C@@H](OC(=O)N2CCc3cc(OC)ccc3C2=O)[C@]2(C)[C@H](C)CC[C@]3(CCC(=O)[C@H]32)[C@@H](C)[C@@H]1O | 1 µg/mL (≈ 1.91 µM) | 2 µg/mL (≈ 3.82 µM) | 0.5 µg/mL (≈ 0.955 µM) | 1 µg/mL (≈ 1.91 µM) | 2 µg/mL (≈ 3.82 µM)
5 | C=C[C@]1(C)C[C@@H](OC(=O)N2CCc3ccccc3C2=O)[C@]2(C)[C@H](C)CC[C@]3(CCC(=O)[C@H]32)[C@@H](C)[C@@H]1O | 0.25 µg/mL (≈ 0.506 µM) | 0.25 µg/mL (≈ 0.506 µM) | 0.25 µg/mL (≈ 0.506 µM) | 0.25 µg/mL (≈ 0.506 µM) | 0.25 µg/mL (≈ 0.506 µM)
6 | C=C[C@]1(C)C[C@@H](OC(=O)N2CCc3ccc([N+](=O)[O-])cc3C2=O)[C@]2(C)[C@H](C)CC[C@]3(CCC(=O)[C@H]32)[C@@H](C)[C@@H]1O | 1 µg/mL (≈ 1.86 µM) | 1 µg/mL (≈ 1.86 µM) | 1 µg/mL (≈ 1.86 µM) | 1 µg/mL (≈ 1.86 µM) | 2 µg/mL (≈ 3.71 µM)
7 | C=C[C@]1(C)C[C@@H](OC(=O)N2CCc3cc(OCCN4CCOCC4)ccc3C2=O)[C@]2(C)[C@H](C)CC[C@]3(CCC(=O)[C@H]32)[C@@H](C)[C@@H]1O | 0.5 µg/mL (≈ 0.803 µM) | 0.5 µg/mL (≈ 0.803 µM) | 0.5 µg/mL (≈ 0.803 µM) | 0.5 µg/mL (≈ 0.803 µM) | 0.5 µg/mL (≈ 0.803 µM)
8 | C=C[C@]1(C)C[C@@H](OC(=O)N2CCc3cc(OCCN4CCCCC4)ccc3C2=O)[C@]2(C)[C@H](C)CC[C@]3(CCC(=O)[C@H]32)[C@@H](C)[C@@H]1O | 0.5 µg/mL (≈ 0.805 µM) | 0.5 µg/mL (≈ 0.805 µM) | 1 µg/mL (≈ 1.61 µM) | 0.5 µg/mL (≈ 0.805 µM) | 1 µg/mL (≈ 1.61 µM)
9 | C=C[C@]1(C)C[C@@H](OC(=O)N2CCc3cc(OCCN4CCN(C)CC4)ccc3C2=O)[C@]2(C)[C@H](C)CC[C@]3(CCC(=O)[C@H]32)[C@@H](C)[C@@H]1O | 0.5 µg/mL (≈ 0.786 µM) | 0.5 µg/mL (≈ 0.786 µM) | 0.5 µg/mL (≈ 0.786 µM) | 0.5 µg/mL (≈ 0.786 µM) | 0.5 µg/mL (≈ 0.786 µM)
10 | C=C[C@]1(C)C[C@@H](OC(=O)N2CCc3cc(OCCCN4CCOCC4)ccc3C2=O)[C@]2(C)[C@H](C)CC[C@]3(CCC(=O)[C@H]32)[C@@H](C)[C@@H]1O | 0.5 µg/mL (≈ 0.785 µM) | 0.5 µg/mL (≈ 0.785 µM) | 0.5 µg/mL (≈ 0.785 µM) | 0.5 µg/mL (≈ 0.785 µM) | 0.5 µg/mL (≈ 0.785 µM)
11 | C=C[C@]1(C)C[C@@H](OC(=O)N2CCc3cc(OCCCN4CCCCC4)ccc3C2=O)[C@]2(C)[C@H](C)CC[C@]3(CCC(=O)[C@H]32)[C@@H](C)[C@@H]1O | 0.5 µg/mL (≈ 0.788 µM) | 0.5 µg/mL (≈ 0.788 µM) | 0.5 µg/mL (≈ 0.788 µM) | 0.5 µg/mL (≈ 0.788 µM) | 0.5 µg/mL (≈ 0.788 µM)
12 | C=C[C@]1(C)C[C@@H](OC(=O)N2CCc3cc(OCCCN4CCN(C)CC4)ccc3C2=O)[C@]2(C)[C@H](C)CC[C@]3(CCC(=O)[C@H]32)[C@@H](C)[C@@H]1O | 0.5 µg/mL (≈ 0.769 µM) | 0.5 µg/mL (≈ 0.769 µM) | 0.5 µg/mL (≈ 0.769 µM) | 0.5 µg/mL (≈ 0.769 µM) | 0.5 µg/mL (≈ 0.769 µM)
13 | C=C[C@]1(C)C[C@@H](OC(=O)N2CCc3cc(OCCCCN4CCOCC4)ccc3C2=O)[C@]2(C)[C@H](C)CC[C@]3(CCC(=O)[C@H]32)[C@@H](C)[C@@H]1O | 0.5 µg/mL (≈ 0.768 µM) | 0.5 µg/mL (≈ 0.768 µM) | 0.5 µg/mL (≈ 0.768 µM) | 0.5 µg/mL (≈ 0.768 µM) | 0.5 µg/mL (≈ 0.768 µM)
14 | C=C[C@]1(C)C[C@@H](OC(=O)N2CCc3ccc(N)cc3C2=O)[C@]2(C)[C@H](C)CC[C@]3(CCC(=O)[C@H]32)[C@@H](C)[C@@H]1O | 0.0625 µg/mL (≈ 0.123 µM) | 0.0625 µg/mL (≈ 0.123 µM) | 0.0625 µg/mL (≈ 0.123 µM) | 0.0625 µg/mL (≈ 0.123 µM) | 0.0625 µg/mL (≈ 0.123 µM)
15 | C=C[C@]1(C)C[C@@H](OC(=O)NC(=O)c2ccc(OC)cc2)[C@]2(C)[C@H](C)CC[C@]3(CCC(=O)[C@H]32)[C@@H](C)[C@@H]1O | – | – | – | – | 0.0625 µg/mL (≈ 0.126 µM)
16 | CC(=O)NC[C@H]1CN(c2ccc(N3CCOCC3)c(F)c2)C(=O)O1 [LINEZOLID] | 0.5 µg/mL (≈ 1.48 µM) | – | – | 0.5 µg/mL (≈ 1.48 µM) | –
17 | C=C[C@]1(C)C[C@@H](OC(=O)CS[C@@H]2C[C@H]3CC[C@@H](C2)N3C)[C@]2(C)[C@H](C)CC[C@]3(CCC(=O)[C@H]32)[C@@H](C)[C@@H]1O [RETAPAMULIN] | 0.0625 µg/mL (≈ 0.121 µM) | 0.125 µg/mL (≈ 0.241 µM) | 0.125 µg/mL (≈ 0.241 µM) | 0.0625 µg/mL (≈ 0.121 µM) | 0.0625 µg/mL (≈ 0.121 µM)
